In ChEMBL document CHEMBL3877292, “Synthesis and evaluation of novel hybrids β-carboline-4-thiazolidinones as potential antitumor and antiviral agents” (Eur J Med Chem, 2016):
pEC50: −log10 of the molar value.

Experiments:
786-0 [1] = test: Induction of apoptosis in human 786-0 cells assessed as late apoptotic or necrotic cells at 25 uM after 18 hrs by 7-AAD staining based flow cytometry; assay type: functional
Method in brief: (§1)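 786-0 cells seeded at 3×10^4 cells/mL and grown 24 h at 37 °C under 5% CO2. Exposed to 25 µM in DMSO/RPMI for 15, 18 or 24 h against DMSO vehicle. Results are mean ± standard error from three experiments in triplicate.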

[2] = Cytotoxicity against African green monkey Vero cells after 48 hrs by SRB assay; assay type: toxicity, cell-based; conditions: chlorocebus sabaeus
Method in brief: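 Vero (ATCC CCL81) cells grown in DMEM with 10% FBS and gentamicin at 37°C, 5% CO2. Cells exposed in triplicate to 1000, 500, 100, 10, 1 and 0.1 µg/mL, with untreated cells as control. Viability read by sulforhodamine B colorimetry. CC50 is the concentration giving 50% cytotoxicity.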

[3] = Antiproliferative activity against human OVCAR3 cells after 48 hrs by SRB assay; assay type: functional; conditions: OVCAR-3, 48 h
Method in brief: (§2)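 Cells grown in RPMI 1640 with 5% FBS, with penicillin/streptomycin in experimental cultures. Exposed in triplicate to 0.25, 2.5, 25 and 250 µg/mL in DMSO/RPMI for 48 h at 37 °C under 5% CO2. Plates were TCA-fixed before (T0) and after treatment, then stained with sulforhodamine B and read at 540 nm. GI50 was obtained by non-linear regression against untreated growth. Doxorubicin served as positive control.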

[4] = Antiproliferative activity against human HT-29 cells after 48 hrs by SRB assay; assay type: functional; conditions: HT-29, 48 h; method in brief: as §2
[5] = Antiproliferative activity against human NCI-H460 cells after 48 hrs by SRB assay; assay type: functional; conditions: NCI-H460, 48 h; method in brief: as §2
786-0 [6] = test: Induction of apoptosis in human 786-0 cells assessed as necrotic cells at 25 uM after 15 hrs by Annexin V/7-AAD staining based flow cytometry; assay type: functional; method in brief: as §1
[7] = Cell cycle arrest in human 786-0 cells assessed as accumulation at sub-G1 phase at 6.25 uM after 24 hrs by propidium iodide staining-based flow cytometry (Rvb=3.7+/-0.9%); assay type: functional
Method in brief: (§3)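 786-0 cells seeded at 3×10^4 cells/mL and grown 24 h, then serum-starved 24 h to synchronise. Treated in DMSO/RPMI for 24 h alongside DMSO vehicle and colchicine control. 1×10^5 cells in PBS were stained with propidium iodide for 20 min in the dark at room temperature, then analysed by flow cytometry. Results are mean ± standard error % cells from three experiments in triplicate; ANOVA/Tukey.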

[8] = Antiproliferative activity against human NCI/ADR-RES cells after 48 hrs by SRB assay; assay type: functional; method in brief: as §2
[9] = Cell cycle arrest in human 786-0 cells assessed as accumulation at G1 phase at 12.5 uM after 24 hrs by propidium iodide staining-based flow cytometry (Rvb=47.1+/-1%); assay type: functional; method in brief: as §3
[10] = Cytotoxicity against human 786-0 cells after 48 hrs by SRB assay; assay type: functional; conditions: 786-0, 48 h
Method in brief: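 Sulforhodamine B assay in RPMI 1640 with 5% FBS. Triplicate exposures to 0.25–250 µg/mL in DMSO/RPMI for 48 h at 37 °C under 5% CO2. T0 and treated plates were fixed with 50% TCA and absorbance read at 540 nm. Parameters: TGI is total growth inhibition; LC50 is the concentration killing 50% of cells. Doxorubicin served as control.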

786-0 [11] = test: Induction of apoptosis in human 786-0 cells assessed as late apoptotic or necrotic cells at 25 uM after 24 hrs by 7-AAD staining based flow cytometry; assay type: functional; method in brief: as §1
786-0 [12] = test: Induction of apoptosis in human 786-0 cells assessed as late apoptotic or necrotic cells at 25 uM after 15 hrs by 7-AAD staining based flow cytometry; assay type: functional; method in brief: as §1
[13] = Cell cycle arrest in human 786-0 cells assessed as accumulation at S phase at 12.5 uM after 24 hrs by propidium iodide staining-based flow cytometry (Rvb=12.6+/-0.7%); assay type: functional; method in brief: as §3
786-0 [14] = test: Induction of apoptosis in human 786-0 cells assessed as necrotic cells at 25 uM after 24 hrs by Annexin V/7-AAD staining based flow cytometry; assay type: functional; method in brief: as §1
Human alphaherpesvirus 1 = test: Antiviral activity against Herpes simplex type I KOS; assay type: functional; conditions: Human alphaherpesvirus 1, KOS
786-0 [15] = test: Induction of apoptosis in human 786-0 cells assessed as necrotic cells at 25 uM after 18 hrs by Annexin V/7-AAD staining based flow cytometry; assay type: functional; method in brief: as §1
[16] = Cell cycle arrest in human 786-0 cells assessed as accumulation at G2/M phase at 6.25 uM after 24 hrs by propidium iodide staining-based flow cytometry (Rvb=36.5+/-1.1%); assay type: functional; method in brief: as §3
[17] = Cell cycle arrest in human 786-0 cells assessed as accumulation at S phase at 6.25 uM after 24 hrs by propidium iodide staining-based flow cytometry (Rvb=12.6+/-0.7%); assay type: functional; method in brief: as §3
[18] = Selectivity index, ratio of CC50 for Herpes simplex type I KOS infected African green monkey Vero cells to EC50 for Herpes simplex virus type 1 KOS; assay type: toxicity, cell-based; conditions: Herpes simplex virus type 1 KOS infected Vero cells, read-out: Ratio CC50/EC50
Method in brief: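 SI calculated as CC50/EC50. CC50 is the 50% cytotoxic concentration on Vero cells by sulforhodamine B, tested in triplicate from 0.1 to 1000 µg/mL. EC50 is the concentration protecting 50% of cells against HSV-1, with acyclovir as HSV-1 standard and drug-free cells as control.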

[19] = Cell cycle arrest in human 786-0 cells assessed as accumulation at G2/M phase at 12.5 uM after 24 hrs by propidium iodide staining-based flow cytometry (Rvb=36.5+/-1.1%); assay type: functional; method in brief: as §3
[20] = Cell cycle arrest in human 786-0 cells assessed as accumulation at sub-G1 phase at 12.5 uM after 24 hrs by propidium iodide staining-based flow cytometry (Rvb=3.7+/-0.9%); assay type: functional; method in brief: as §3
[21] = Cell cycle arrest in human 786-0 cells assessed as accumulation at G1 phase at 6.25 uM after 24 hrs by propidium iodide staining-based flow cytometry (Rvb=47.1+/-1%); assay type: functional; method in brief: as §3
[22] = Antiproliferative activity against human MCF7 cells after 48 hrs by SRB assay; assay type: functional; conditions: MCF7, 48 h; method in brief: as §2
[23] = Antiproliferative activity against human 786-0 cells after 48 hrs by SRB assay; assay type: functional; conditions: 786-0, 48 h; method in brief: as §2

Work on CN(C)c1ccc(-c2nc(C(=O)N/N=C3/NC(=O)CS3)cc3c2[nH]c2ccccc23)cc1 yielded an Activity (786-0 [1]) of 34.7%, a CC50 at 48 h [2] of 1740 µM and a GI50 [3] of 1.27 µM. It also gave a GI50 [4] of 5.04 µM, a GI50 [5] of 1.44 µM and an Activity (786-0 [6]) of 3.6%. The Activity [7] was 2.3%, the GI50 [8] was 0.48 µM and the Activity [9] was 40.5%. For the same molecule, the TGI [10] was 13 µM, the CC50 ([10]; read-out: LC50 (the source's name)) was 105 µM and the Activity (786-0 [11]) was 36.6%. The Activity (786-0 [12]) was 3.9%, the Activity [13] was 12.4% and the Activity (786-0 [14]) was 38.7%. For the same molecule, the pEC50 (Human alphaherpesvirus 1) was 4.01, the Activity (786-0 [15]) was 34.4% and the Activity [16] was 37%. It also gave an Activity [17] of 11.9%, a selectivity ratio [18] of 18 and an Activity [19] of 31.8%. The Activity [20] was 15.3%, the Activity [21] was 48.7% and the GI50 [22] was 2.93 µM. It also gave a GI50 [23] of 1.6 µM.
